“And” between values parts separate entries of the source, which are not always exact repeats. Equal values may be shown once.
What was measured:
[1] = test system: patients with relapsed and/or refractory MDS, CMML, or AML; test: Safety: adverse events, dose-limiting toxicities and deaths; format: in vivo, human; conditions: Total
In short: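 Open-label, multicenter part 1 in adults with relapsed/refractory MDS, CMML or secondary AML. The 300 mg dose-expansion cohort took the test compound orally once daily with water only, at about the same time (±4 h), on every day of 28-day cycles. Deaths were split into ⩽30 days or >30 days after the last dose. The analysis covered all patients given at least one dose.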

[2] = test system: patients with relapsed and/or refractory MDS, CMML, or AML; test: Clinical response per International Working Group criteria, PFS and OS; format: in vivo, human

`CC(=O)N1CCC(Nc2cc(C(=O)NC[C@H](O)CN3CCc4ccccc4C3)ncn2)CC1` [GSK3326595] was tested, and the “GSK3326595-related TEAE: Any SAE” value ([1]; N = 30) was 6 (20%) n (%) and 6 (20) n (%), the “GSK3326595-related TEAE: Any TEAEs” value ([1]; N = 30) was 22 (73) n (%) and the “GSK3326595-related TEAE: Any grade 3/4 TEAE” value ([1]; N = 30) was 13 (43) n (%). For the same molecule, the “GSK3326595-related TEAE: Decreased appetite” value ([1]; N = 30) was 4 (13%) n (%) and 4 (13) n (%), the “GSK3326595-related TEAE: Decreased platelet count” value ([1]; N = 30) was 8 (27%) n (%) and 8 (27) n (%) and the “GSK3326595-related TEAE: Dysgeusia” value ([1]; N = 30) was 7 (23%) n (%) and 7 (23) n (%). The “GSK3326595-related TEAE: Fatal SAE” value ([1]; N = 30) was 1 (3) n (%), the “GSK3326595-related TEAE: Fatigue” value ([1]; N = 30) was 6 (20%) n (%) and 6 (20) n (%) and the “GSK3326595-related TEAE: Nausea” value ([1]; N = 30) was 6 (20%) n (%) and 6 (20) n (%). The “GSK3326595-related TEAE: Neutrophil count decreased” value ([1]; N = 30) was 4 (13%) n (%) and 4 (13) n (%), the “GSK3326595-related TEAE: Thrombocytopenia” value ([1]; N = 30) was 3 (10%) n (%) and 3 (10) n (%) and the “Patients who died during the study” value ([1]; N = 30) was 83%. For the same molecule, the “SAE: anemia” value ([1]; N = 30) was 3 (10%) n (%), the “SAE: febrile neutropenia” value ([1]; N = 30) was 5 (17%) n (%) and the “SAE: pneumonia” value ([1]; N = 30) was 4 (13%) n (%). For the same molecule, the “SAE: sepsis” value ([1]; N = 30) was 8 (27%) n (%), the “SAE: thrombocytopenia” value ([1]; N = 30) was 3 (10%) n (%) and the “TEAE with maximum grade of 3 or 4: anemia” value ([1]; N = 30) was 8 (27%) n (%). For the same molecule, the “TEAE with maximum grade of 3 or 4: decreased neutrophil count” value ([1]; N = 30) was 7 (23%) n (%), the “TEAE with maximum grade of 3 or 4: decreased platelet count” value ([1]; N = 30) was 11 (37%) n (%) and the “TEAE with maximum grade of 3 or 4: dyspnea” value ([1]; N = 30) was 4 (13%) n (%). For the same molecule, the “TEAE with maximum grade of 3 or 4: fatigue” value ([1]; N = 30) was 4 (13%) n (%), the “TEAE with maximum grade of 3 or 4: febrile neutropenia” value ([1]; N = 30) was 6 (20%) n (%) and the “TEAE with maximum grade of 3 or 4: hypotension” value ([1]; N = 30) was 4 (13%) n (%). For the same molecule, the “TEAE with maximum grade of 3 or 4: pneumonia” value ([1]; N = 30) was 6 (20%) n (%), the “TEAE with maximum grade of 3 or 4: thrombocytopenia” value ([1]; N = 30) was 5 (17%) n (%) and the “TEAE: AE leading to dose interruption” value ([1]; N = 30) was 20 (67) n (%). For the same molecule, the “TEAE: AE leading to dose reduction” value ([1]; N = 30) was 6 (20) n (%), the “TEAE: AE leading to study treatment withdrawn” value ([1]; N = 30) was 7 (23) n (%) and the “TEAE: Anemia” value ([1]; N = 30) was 10 (33%) n (%) and 10 (33) n (%). For the same molecule, the “TEAE: Any AE” value ([1]; N = 30) was 30 (100) n (%), the “TEAE: Any SAE” value ([1]; N = 30) was 23 (77) n (%) and the “TEAE: Decreased appetite” value ([1]; N = 30) was 9 (30%) n (%) and 9 (30) n (%). The “TEAE: Decreased platelet count” value ([1]; N = 30) was 12 (40%) n (%) and 12 (40) n (%), the “TEAE: Diarrhea” value ([1]; N = 30) was 13 (43%) n (%) and 13 (43) n (%) and the “TEAE: Dysgeusia” value ([1]; N = 30) was 10 (33%) n (%) and 10 (33) n (%). For the same molecule, the “TEAE: Dyspnea” value ([1]; N = 30) was 11 (37%) n (%) and 11 (37) n (%), the “TEAE: Fatal SAE” value ([1]; N = 30) was 14 (47) n (%) and the “TEAE: Fatigue” value ([1]; N = 30) was 13 (43%) n (%) and 13 (43) n (%). For the same molecule, the “TEAE: Nausea” value ([1]; N = 30) was 9 (30%) n (%) and 9 (30) n (%), the “TEAE: thrombocytopenia” value ([1]; N = 30) was 5 (17%) n (%) and the “Treatment-related SAE: decreased neutrophil count” value ([1]; N = 30) was 3 (10%) n (%). For the same molecule, the “Study treatment discontinued due to sepsis” value ([1]; N = 30, n = 2) was 7%, the “Best overall response: CR” value ([2]; 300 mg once daily oral, n = 17) was 0 n (%) and the “Best overall response: Disease progression” value ([2]; 300 mg once daily oral, n = 17) was 9 (53) n (%). The “Best overall response: HI” value ([2]; 300 mg once daily oral, n = 17) was 0 n (%), the “Best overall response: Not evaluable” value ([2]; 300 mg once daily oral, n = 17) was 3 (18) n (%) and the “Best overall response: PR” value ([2]; 300 mg once daily oral, n = 17) was 0 n (%). For the same molecule, the “Best overall response: SD” value ([2]; 300 mg once daily oral, n = 17) was 4 (24) n (%), the “Best overall response: SD lasting <8 weeks” value ([2]; 300 mg once daily oral, n = 17) was 2 (12) n (%) and the “Best overall response: SD lasting ⩾8 weeks” value ([2]; 300 mg once daily oral, n = 17) was 2 (12) n (%). The “Best overall response: mCR” value ([2]; 300 mg once daily oral, n = 17) was 1 (6) n (%), the “Clinical benefit rate (CR + mCR + PR + SD ⩾8 weeks + HI)” value ([2]; 300 mg once daily oral, n = 17) was 3 (18) n (%) and the “Overall response rate (CR + mCR + PR)” value ([2]; 300 mg once daily oral, n = 17) was 1 (6) n (%). For the same molecule, the “Best overall response: CR” value ([2]; 400 mg once daily oral, n = 13) was 0 n (%), the “Best overall response: Disease progression” value ([2]; 400 mg once daily oral, n = 13) was 4 (31) n (%) and the “Best overall response: HI” value ([2]; 400 mg once daily oral, n = 13) was 0 n (%). The “Best overall response: Not evaluable” value ([2]; 400 mg once daily oral, n = 13) was 4 (31) n (%), the “Best overall response: PR” value ([2]; 400 mg once daily oral, n = 13) was 0 n (%) and the “Best overall response: SD” value ([2]; 400 mg once daily oral, n = 13) was 5 (38) n (%). For the same molecule, the “Best overall response: SD lasting <8 weeks” value ([2]; 400 mg once daily oral, n = 13) was 3 (23) n (%), the “Best overall response: SD lasting ⩾8 weeks” value ([2]; 400 mg once daily oral, n = 13) was 2 (15) n (%) and the “Best overall response: mCR” value ([2]; 400 mg once daily oral, n = 13) was 0 n (%). For the same molecule, the “Clinical benefit rate (CR + mCR + PR + SD ⩾8 weeks + HI)” value ([2]; 400 mg once daily oral, n = 13) was 2 (15) n (%), the “Duration of complete marrow remission” value ([2]; 1 patient, plain language summary) was “approximately 8 months” and the “Clinical benefit rate (CR + mCR + PR + SD ⩾8 weeks + HI)” value ([2]; Total, 400 or 300 mg once daily oral, N = 30) was 5 (17) n (%). The “Best overall response: CR” value ([2]; Total, N = 30) was 0 n (%), the “Best overall response: Disease progression” value ([2]; Total, N = 30) was 13 (43) n (%) and the “Best overall response: HI” value ([2]; Total, N = 30) was 0 n (%). For the same molecule, the “Best overall response: Not evaluable” value ([2]; Total, N = 30) was 7 (23) n (%), the “Best overall response: PR” value ([2]; Total, N = 30) was 0 n (%) and the “Best overall response: SD” value ([2]; Total, N = 30) was 9 (30) n (%). For the same molecule, the “Best overall response: SD lasting <8 weeks” value ([2]; Total, N = 30) was 5 (17) n (%), the “Best overall response: SD lasting ⩾8 weeks” value ([2]; Total, N = 30) was 4 (13%) n (%) and 4 (13) n (%) and the “Best overall response: mCR” value ([2]; Total, N = 30) was 1 (3%) n (%) and 1 (3) n (%). For the same molecule, the “Overall response rate (CR + mCR + PR)” value ([2]; Total, N = 30) was 1 (3) n (%), the “Patients meeting CBR criteria” value ([2]; Total, N = 30) was 17% and the Patients not evaluable ([2]; Total, N = 30) was 23%. For the same molecule, the “Patients with disease progression while on study treatment” value ([2]; Total, N = 30) was 43% and the “Duration of mCR” value ([2]; one patient with MDS, 300-mg cohort) was 245 days.

— PMC11406655 (Therapeutic Advances in Hematology, 2024)
